These results are taken from BindingDB's records for doi:10.1021/jm00107a020 (Pfizer, 1991).

The target of this test is Aldo-keto reductase family 1 member B1 (Homo sapiens, UniProt P15121). The test is described as follows: In vitro inhibition of human placental aldose reductase. The gist of the method:
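Human placental aldose reductase, partly purified (placentae homogenized in 0.1 M K phosphate pH 7.0 with 5 mM 2-mercaptoethanol, spun 33000g, peak fractions pooled). Assay in 50 mM K phosphate pH 7.1 with 0.4 M ammonium sulfate, 0.067 mM NADPH, 1.0 mM DL-glyceraldehyde; enzyme set to 4 milliunits; NADPH oxidation at 340 nm, 25 °C, 10 min. IC50 by log linear regression.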

A word on the IC50: it is the concentration needed to halve the response being measured. A lower IC50 goes with greater potency in that assay. For the compound `CCOC(=O)C1CN(Cc2ccccc2Cl)C(=O)C1=O` (configuration not stated), the concentration for half-maximal inhibition (IC50) was 2300 nM. Under `CCOC(=O)C1CN(Cc2cccc3ccccc23)C(=O)C1=O` (configuration not stated) stands 2300 nM.
